Data on one molecule can be found in ChEMBL document CHEMBL3627626, “6-Substituted Pyrrolo[2,3-d]pyrimidine Thienoyl Regioisomers as Targeted Antifolates for Folate Receptor α and the Proton-Coupled Folate Transporter in Human Tumors” (J Med Chem, 2015).

One assay deals with R2. As to the kind of experiment: Cytotoxicity against Chinese hamster R2 cells transfected with empty PCDNA3 assessed as cell growth inhibition after 96 hrs by CellTiter-Blue assay. Type of assay: cell-based, Cricetulus griseus. In general terms: Resazurin is reduced to fluorescent resorufin, in cell work by metabolically active cells.
The test system of another assay is RT16. As to the kind of experiment: Selectivity ratio of IC50 for human RFC expressed in Chinese hamster PC43-10 cells assessed as cell growth inhibition to IC50 for human FRalpha expressed in Chinese hamster RT16 cells assessed as cell growth inhibition. The assay is classed as cell-based.
Assay [1] addresses T1, Proton-coupled folate transporter (Homo sapiens) (UniProt Q96NT5).
T1 sequence (whole entry): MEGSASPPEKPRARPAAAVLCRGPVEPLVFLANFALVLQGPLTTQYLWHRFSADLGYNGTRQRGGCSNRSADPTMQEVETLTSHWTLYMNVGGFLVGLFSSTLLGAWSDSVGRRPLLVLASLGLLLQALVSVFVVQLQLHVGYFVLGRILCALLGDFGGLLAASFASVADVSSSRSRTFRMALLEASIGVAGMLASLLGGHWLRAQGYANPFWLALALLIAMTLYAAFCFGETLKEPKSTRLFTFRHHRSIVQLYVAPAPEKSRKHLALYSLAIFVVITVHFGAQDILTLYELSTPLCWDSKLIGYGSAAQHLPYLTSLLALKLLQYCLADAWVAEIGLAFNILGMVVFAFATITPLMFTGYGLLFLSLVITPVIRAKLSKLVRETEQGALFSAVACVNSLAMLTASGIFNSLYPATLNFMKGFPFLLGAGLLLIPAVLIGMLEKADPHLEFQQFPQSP
As to the kind of experiment: Binding affinity to human PCFT expressed in Chinese hamster R2/PCFT4 cells assessed as cell growth inhibition after 96 hrs by CellTiter-Blue assay in presence of 200 nM folic acid. The assay is classed as cell-based. In short, it runs like this:
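Human-PCFT-transfected R2 CHO cells, precultured with G418, were plated at ~2500–5000 cells/well across a range of drug concentrations. Medium was folate-free RPMI 1640 (pH 7.2) with 25 nM LCV and 10% dialyzed FBS. Parallel wells received 200 nM folic acid. Incubated up to 96 h, then read with CellTiter Blue fluorescence (ex 560/em 590 nm).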

Another assay has as its system SK-OV-3. As to the kind of experiment: Antiproliferative activity against human SKOV3 cells after 96 hrs by CellTiter-Blue assay. The assay is classed as functional, cell-based. The following applies: SK-OV-3, 96 h. Summed up:
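IGROV1 and SKOV3 cells plated at ~2500–5000 cells/well in folate-free RPMI 1640 with 10% dialyzed FBS, antibiotics and 2 nM LCV, over a range of drug concentrations, ±200 nM folic acid in parallel. Incubated up to 96 h. Viability read by Cell Titer Blue fluorescence (ex 560/em 590 nm).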

The next assay concerns IGROV-1. Put plainly: Antiproliferative activity against human IGROV1 cells after 96 hrs by CellTiter-Blue assay in presence of 200 nM folic acid. The assay is classed as functional, cell-based. Conditions: IGROV-1, 96 h.
Assay [2] deals with Folate receptor beta (Homo sapiens) (UniProt P14207). As to the kind of experiment: Binding affinity to human FRbeta expressed in Chinese hamster D4 cells assessed as intracellular drug level at 50 nM at 37 degC after 1 hr. The assay is classed as cell-based. In short, it runs like this:
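D4 CHO cells (human FRβ) were acid-washed at pH 3.5, then given 50 nM [3H]drug in HBSS pH 7.4 at 37 °C for 60 min. A second acid wash removed surface-bound label to give the intracellular fraction. Cells were solubilised in NaOH, and values expressed as pmol/mg protein. Mean ±SEM of three experiments.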

The target of assay [3] is T1, Proton-coupled folate transporter (Homo sapiens). Put plainly: Binding affinity to human PCFT expressed in Chinese hamster R2/PCFT4 cells assessed as intracellular drug level at 0.5 uM at 37 degC at pH 5.5 measured over 5 mins. Type of assay: cell-based.
Assay [4] has the same target. As to the kind of experiment: Binding affinity to human PCFT expressed in Chinese hamster R2/PCFT4 cells assessed as intracellular drug transport rate at 37 degC at pH 5.5 measured over 2 mins by Lineweaver-Burk plot analysis. Type of assay: cell-based. In short, it runs like this:
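R2/PCFT4 CHO cells were grown as monolayers, transferred to spinner flasks, and used as suspensions (5–10 × 10⁷ cells). Uptake was quenched with ice-cold DPBS and cells were NaOH-solubilized. Results are pmol/mg protein; Kt and Vmax come from Lineweaver–Burke plots.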

The target in assay [5] is T2, Trifunctional purine biosynthetic protein adenosine-3 (Homo sapiens) (UniProt P22102).
T2 sequence (whole entry): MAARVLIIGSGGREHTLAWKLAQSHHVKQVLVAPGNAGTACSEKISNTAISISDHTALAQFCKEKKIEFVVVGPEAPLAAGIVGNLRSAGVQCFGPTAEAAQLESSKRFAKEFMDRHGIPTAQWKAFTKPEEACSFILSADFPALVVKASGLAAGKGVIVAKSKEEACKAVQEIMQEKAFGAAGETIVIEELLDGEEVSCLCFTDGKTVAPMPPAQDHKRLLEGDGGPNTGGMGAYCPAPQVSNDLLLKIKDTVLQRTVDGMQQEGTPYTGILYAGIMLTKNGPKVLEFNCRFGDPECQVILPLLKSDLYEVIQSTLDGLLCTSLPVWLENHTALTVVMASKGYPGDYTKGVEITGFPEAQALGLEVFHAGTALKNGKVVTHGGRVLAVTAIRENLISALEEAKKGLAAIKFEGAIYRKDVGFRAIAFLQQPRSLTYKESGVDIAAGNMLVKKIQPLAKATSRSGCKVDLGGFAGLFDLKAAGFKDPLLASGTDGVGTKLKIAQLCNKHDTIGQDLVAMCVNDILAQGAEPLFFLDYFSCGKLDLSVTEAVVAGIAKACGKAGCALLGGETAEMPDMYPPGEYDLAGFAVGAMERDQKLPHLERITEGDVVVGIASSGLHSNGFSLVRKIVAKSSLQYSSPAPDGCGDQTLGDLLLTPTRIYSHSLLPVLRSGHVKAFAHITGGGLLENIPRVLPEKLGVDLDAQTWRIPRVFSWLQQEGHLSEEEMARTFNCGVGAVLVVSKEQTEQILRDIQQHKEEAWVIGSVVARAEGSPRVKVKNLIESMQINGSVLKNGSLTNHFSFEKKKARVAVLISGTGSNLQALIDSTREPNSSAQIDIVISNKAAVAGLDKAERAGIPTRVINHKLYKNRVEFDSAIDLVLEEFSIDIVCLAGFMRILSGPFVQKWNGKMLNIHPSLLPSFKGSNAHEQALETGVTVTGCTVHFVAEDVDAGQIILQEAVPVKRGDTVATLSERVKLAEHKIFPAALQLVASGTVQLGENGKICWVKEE
Put plainly: Inhibition of GARFTase in human KB cells expressing FRalpha/PCFT/RFC assessed as cell growth inhibition after 96 hrs by CellTiter-Blue assay in presence of AICA. Type of assay: cell-based.

Assay [6] deals with T3, Trifunctional purine biosynthetic protein adenosine-3 (Homo sapiens, UniProt P22102).
T3 sequence (P22102 whole entry): T2 sequence (whole entry)
Put plainly: Inhibition of GARFTase in human KB cells expressing FRalpha/PCFT/RFC assessed as incorporation of [14C(U)]-glycine into [14C]-formyl GAR preincubated for 1 hr followed by azaserine, L-glutamine, 14C(U)]-glycine addition measured after 16 hrs. Type of assay: cell-based. In short, it runs like this: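 In situ assay in KB cells. Cells were exposed to a range of drug concentrations with [14C]glycine for 16 h under proliferation-assay conditions, with azaserine present. Radiolabelled metabolites were extracted and separated on anion exchange columns, and [14C]formyl GAR quantified. Mean ±SE of three experiments.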

In assay [7] the target is T3, Trifunctional purine biosynthetic protein adenosine-3. Put plainly: Inhibition of human recombinant His-tagged GARFTase assessed as formation of 5,8-dideazafolate from 10-formyl-5,80-dideazafolic acid measured every 15 secs over 20 mins by spectrophotometric analysis.

Calls of active or inactive are those of the source. No cut-off for these calls is given here.

What is called IC50 is the concentration that inhibits the measured activity by half. By Ki is commonly meant the dissociation constant of the complex between target and ligand, obtained from inhibition or displacement.

Folate receptor beta (Homo sapiens), sequence (P14207 17-230 limits assumed): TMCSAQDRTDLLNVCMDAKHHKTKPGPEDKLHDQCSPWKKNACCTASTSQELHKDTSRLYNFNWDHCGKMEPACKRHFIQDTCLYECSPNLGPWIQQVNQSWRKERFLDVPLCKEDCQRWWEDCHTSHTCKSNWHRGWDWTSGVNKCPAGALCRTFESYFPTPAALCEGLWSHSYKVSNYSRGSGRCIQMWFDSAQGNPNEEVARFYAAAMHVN

For the molecule `Nc1nc2[nH]c(CCCc3cc(C(=O)N[C@@H](CCC(=O)O)C(=O)O)cs3)cc2c(=O)[nH]1`, the IC50 in the assay on R2 is more than 1000 nM; in the assay on SK-OV-3, 15.5 nM; in the assay on IGROV-1, 276 nM; in assay [6] it was 2.6 nM. Besides, in the assay on RT16, the Ratio IC50 worked out at 610. The outcome in [1] and in assay [3] was Active. The Activity in assay [2] amounted to 3.35 pmol/mg. Further, in assay [4], the K was 0.22 µM. Also, in assay [5], the inhibition entry is “inactive”. For the same molecule, the Ki in [7] came out at 9.1 nM.
